Experimental data reported in the array DNA melting data of Ke et al. (doi:10.1101/2024.01.08.574731).

Columns and labels:
[1] = folding enthalpy; higher = less favourable; fluorescence melt of hairpins on a sequencing array, two-state fit; conditions: sodium 0.088 M
Summary of the method: (§1)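 Library hairpins on a sequenced MiSeq flow cell carried annealed Cy3 and quencher oligos, and their Cy3 fluorescence was imaged in 50 mM Na-HEPES pH 8.0 with 25 mM NaCl, in 2.5 °C steps up to 60 °C. Signals were normalised to Cy3 before quenching and to control constructs. Melting temperature and folding enthalpy were obtained from bootstrapped two-state fits, combined by inverse-variance weighting across four replicates, and the fitted temperatures were then raised by 9.35 °C to match UV melts.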

[2] = melting temperature; fluorescence melt of hairpins on a sequencing array, two-state fit, raised by 9.35 °C to match UV melts; conditions: sodium 0.088 M
Summary of the method: as §1

Sequence	folding enthalpy [1]	Tm [2]
GATTGCGGAAACGCGATC (((.(((....))).)))	-30.7 kcal/mol	57.5 °C
GATCTGGGAAACCAGATC (((((((....)))))))	-45.4 kcal/mol	58.5 °C
GTCCACGGAAACGCAGAC (((..((....))..)))	-21.3 kcal/mol	29.1 °C
GGGATCGAAAGATTCCCC ((((((....)))..)))	-18.8 kcal/mol	49.3 °C
GGAGACGGAAACGTTTCC (((.(((....))).)))	-30.3 kcal/mol	49.5 °C
CGCGAACGGAAACGTGCG (((..(((....))))))	-47.6 kcal/mol	49.6 °C
CGGTGCGGAAACGCCCG (((.(((....))))))	-30.8 kcal/mol	58 °C
GGACCTGGAAACAGGTCC (((((((....)))))))	-28.2 kcal/mol	68.7 °C
GCGAACGAAAGTTAACGC ((((((....)))..)))	-20.6 kcal/mol	44.6 °C
GATCCGTAATCGGATC ((((((....))))))	-34.4 kcal/mol	57 °C
GCTTTCGAAAGAATAAGC ((((((....)))..)))	-21.6 kcal/mol	33.4 °C
GCCTAAGGAAACCTAGGC (((((.(....).)))))	-39.3 kcal/mol	44.9 °C
GAGACCGAAAGGTACTC ((((((....))).)))	-17.5 kcal/mol	43.3 °C
GCATGGCGAAAGCAAGGC ((.(.((....)).).))	-17.2 kcal/mol	49.5 °C
GCGTGCACACGC ((((....))))	-25.7 kcal/mol	68 °C
GATCCAGTATGGATC ((((((...))))))	-39.8 kcal/mol	60.1 °C
GGCACTGGAAACAGCACC ((..(((....)))..))	-9.94 kcal/mol	23.5 °C
GATCCCGTCCGGGATC ((((((....))))))	-42 kcal/mol	67.9 °C
GTGGTGGGAAACCGTCAC (((..((....))..)))	-19.8 kcal/mol	38.4 °C
GATCGGGCCCCCGATC ((((((....))))))	-43.2 kcal/mol	59.6 °C
GTCGCCGAAAGGCAAGAC ((((((....)))..)))	-15.4 kcal/mol	49.8 °C
GCCCACGAAAGTGACGGC ((((((....)))..)))	-19.9 kcal/mol	49.6 °C
GATCGGTGTCCGATC ((((((...))))))	-32 kcal/mol	58.3 °C

Sequence	folding enthalpy [1]	Tm [2]
GGGAACGGAAACGTCCCC (((.(((....))).)))	-30.7 kcal/mol	50.2 °C
GTAAACGAAAGTTACTAC ((((((....)))..)))	-17.6 kcal/mol	34.8 °C
GTCGAAGCGAAAGCTGAC (((..(((....))))))	-14.8 kcal/mol	46.5 °C
GGCTTCGGAAACGGAGCC ((((.((....)).))))	-42.2 kcal/mol	59.1 °C
GACTTGGGAAACCGAGTC ((((.((....)).))))	-45.3 kcal/mol	49.5 °C
GCCCTGCGAAAGCCCGGC (((..((....))..)))	-23 kcal/mol	39.1 °C
GCACCAGGAAACTGATGC (((.(((....))).)))	-28.6 kcal/mol	45 °C
CGTCCGGAAACGGGGACG ((((((....)))..)))	-25 kcal/mol	48.3 °C
GCTCCGCGAAAGCAGCGC ((.(.((....)).).))	-17.1 kcal/mol	43.7 °C
GATGGAGGAAACTCCGTC ((.((((....)))).))	-31.9 kcal/mol	48.9 °C
GTGCGACGAAAGTCTCAC (((.(((....))).)))	-41.1 kcal/mol	50.5 °C
GATCAGGCACTGATC ((((((...))))))	-43.6 kcal/mol	59.8 °C
GATCAACTATTGATC ((((((...))))))	-30.4 kcal/mol	41 °C
GATCTTACGCAAGATC ((((((....))))))	-31.1 kcal/mol	42.9 °C
GGAACGGCGAAAGCCTCC (((..(((....))))))	-10.3 kcal/mol	31.6 °C
GGTGTCGAAAGACTTACC ((((((....)))..)))	-17.7 kcal/mol	37.4 °C
GATCCGGCTCCGGATC ((((((....))))))	-38.4 kcal/mol	59.1 °C
GTAGTCCGAAAGGATAC (((.(((....))))))	-15.8 kcal/mol	38 °C
GCGAGGTGTCGC ((((....))))	-5.64 kcal/mol	65.7 °C
GATCCGCATGCGGATC ((((((....))))))	-30.3 kcal/mol	69 °C
GATGGTGGAAACACCGTC ((.((((....)))).))	-23.7 kcal/mol	53.6 °C
GCGCCCGAAAGGGATCGC ((((((....)))..)))	-20.4 kcal/mol	51.8 °C
GATCAGGGAAACTTGATC (((((.(....).)))))	-30.7 kcal/mol	38.2 °C

Sequence	folding enthalpy [1]	Tm [2]
GGAATCGAAAGATCTTCC ((((((....)))..)))	-20.9 kcal/mol	30.6 °C
GGGCCAGGAAACCGGCCC (((((.(....).)))))	-33.2 kcal/mol	64 °C
GACATAGGAAACTATGTC (((((((....)))))))	-35.6 kcal/mol	53.5 °C
GACGACGGAAACGTCACC (..((((....))))..)	-11.5 kcal/mol	35.4 °C
GGATCCTCGAAAGAGTCC (((..(((....))))))	-12.3 kcal/mol	23.6 °C
GTACGGGCGAAAGCCTAC (((..(((....))))))	-8.32 kcal/mol	30 °C
GATCTCAGTTGAGATC ((((((....))))))	-34.5 kcal/mol	54.2 °C
GAGATGCCGAAAGGCCTC (((..(((....))))))	-10.1 kcal/mol	32.1 °C
GTGTTGGGAAACCAGTAC ((..(((....)))..))	-11 kcal/mol	25 °C
GAATGCGGAAACGCACTC ((.((((....)))).))	-13.1 kcal/mol	38.4 °C
GCAACGCCGAAAGGCTGC (((..(((....))))))	-15.4 kcal/mol	47.8 °C
GATCTAACTTAGATC ((((((...))))))	-29.3 kcal/mol	37.3 °C
GATCCGAAGGCGGATC ((((((....))))))	-28.4 kcal/mol	52.3 °C
GGTGAATCGAAAGATACC (((..(((....))))))	-16.8 kcal/mol	29.8 °C
GCGGTTACCGC ((((...))))	-28.8 kcal/mol	59.2 °C
GGATGCGGAAACGCGTCC (((.(((....))).)))	-47.5 kcal/mol	61.8 °C
GTATGCGGAAACGTGTAC (((..((....))..)))	-30.2 kcal/mol	39.4 °C
GGTATCGAAAGATGAACC ((((((....)))..)))	-15.4 kcal/mol	27.9 °C
GTCGGGCGAAAGCCGGAC (((.(((....))).)))	-27.7 kcal/mol	67.7 °C
GCATTGCGAAAGCTATGC ((((.((....)).))))	-38.9 kcal/mol	62.5 °C
GGCTTACGAAAGTAGGCC (((.(((....))).)))	-43.6 kcal/mol	60.1 °C
GATCGAAGACTCGATC ((((((....))))))	-30.3 kcal/mol	48.5 °C
GGGTGTCCGAAAGGACCC (((..(((....))))))	-14 kcal/mol	55 °C
